Compound activity deposited in PubChem by NMMLSC.
An excerpt weighted towards active compounds, which were near 2.5% of everything screened.
MEKK3 PB1 HTS: MEKK3-MEK5 PB1 interaction, increase or decrease; Q99759; bead-based flow cytometry, Alexa488-MEK5 binding to MEKK3; actives lie on both sides; 0 = blocked by unlabeled MEK5, 100 = vehicle; binding response (% of control), % at 10 µM; actives 1.4% (n = 290,000); AID 1529;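 active = binding response more than 3 SD above or below the average of its plate-row segment, actives on both sides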;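 also: Alexa488 bead fluorescence after subtracting the streptavidin-only scavenger bead signal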
ABCG2 block: human ABCG2 inhibition, ABCB1 as counter-screen; inhibition, % at 6.6 µM; Q9UNQ0; actives 0.1% (n = 190,000); IgMXP3 cells, JC-1 efflux, flow cytometry;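 active = inhibition above 80%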;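 also: 0% = DMSO and 100% = nicardipine control wells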
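Test system: IgMXP3 (ABCG2) plus far-red-tagged CCRF-Adr (ABCB1) cells. Reagent: JC-1 dye as substrate. Timing: 10 min exposure at 25 °C with rotation, no wash. Measured by: flow cytometric JC-1 green MFI at 530 nm. Read-out: percent efflux inhibition, scaled nicardipine 100% to DMSO 0%. Control set: nicardipine and DMSO wells.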
MEKK2 mut-MEK5: signal of MEK5 binding to mutant human MEKK2 PB1 domain | bead flow cytometry, Alexa488-MEK5 binding to MEKK2 mutant | percent response, % at 10 µM | actives 0.35% (n = 290,000); in the data active = percent response above about 24%, passing the limit was not always enough
ABCB1 inh: human ABCB1 inhibition, ABCG2 as counter-screen; inhibition, % at 6.6 µM; CCRF-Adr cells, JC-1 efflux, flow cytometry; P08183; actives 0.067% (n = 190,000); in the data active = inhibition above about 40%;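 also: 0% = vehicle and 100% = reference inhibitor; higher value means more JC-1 retained so stronger ABCB1 efflux block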
Target sequence (P08183 whole entry, looked up): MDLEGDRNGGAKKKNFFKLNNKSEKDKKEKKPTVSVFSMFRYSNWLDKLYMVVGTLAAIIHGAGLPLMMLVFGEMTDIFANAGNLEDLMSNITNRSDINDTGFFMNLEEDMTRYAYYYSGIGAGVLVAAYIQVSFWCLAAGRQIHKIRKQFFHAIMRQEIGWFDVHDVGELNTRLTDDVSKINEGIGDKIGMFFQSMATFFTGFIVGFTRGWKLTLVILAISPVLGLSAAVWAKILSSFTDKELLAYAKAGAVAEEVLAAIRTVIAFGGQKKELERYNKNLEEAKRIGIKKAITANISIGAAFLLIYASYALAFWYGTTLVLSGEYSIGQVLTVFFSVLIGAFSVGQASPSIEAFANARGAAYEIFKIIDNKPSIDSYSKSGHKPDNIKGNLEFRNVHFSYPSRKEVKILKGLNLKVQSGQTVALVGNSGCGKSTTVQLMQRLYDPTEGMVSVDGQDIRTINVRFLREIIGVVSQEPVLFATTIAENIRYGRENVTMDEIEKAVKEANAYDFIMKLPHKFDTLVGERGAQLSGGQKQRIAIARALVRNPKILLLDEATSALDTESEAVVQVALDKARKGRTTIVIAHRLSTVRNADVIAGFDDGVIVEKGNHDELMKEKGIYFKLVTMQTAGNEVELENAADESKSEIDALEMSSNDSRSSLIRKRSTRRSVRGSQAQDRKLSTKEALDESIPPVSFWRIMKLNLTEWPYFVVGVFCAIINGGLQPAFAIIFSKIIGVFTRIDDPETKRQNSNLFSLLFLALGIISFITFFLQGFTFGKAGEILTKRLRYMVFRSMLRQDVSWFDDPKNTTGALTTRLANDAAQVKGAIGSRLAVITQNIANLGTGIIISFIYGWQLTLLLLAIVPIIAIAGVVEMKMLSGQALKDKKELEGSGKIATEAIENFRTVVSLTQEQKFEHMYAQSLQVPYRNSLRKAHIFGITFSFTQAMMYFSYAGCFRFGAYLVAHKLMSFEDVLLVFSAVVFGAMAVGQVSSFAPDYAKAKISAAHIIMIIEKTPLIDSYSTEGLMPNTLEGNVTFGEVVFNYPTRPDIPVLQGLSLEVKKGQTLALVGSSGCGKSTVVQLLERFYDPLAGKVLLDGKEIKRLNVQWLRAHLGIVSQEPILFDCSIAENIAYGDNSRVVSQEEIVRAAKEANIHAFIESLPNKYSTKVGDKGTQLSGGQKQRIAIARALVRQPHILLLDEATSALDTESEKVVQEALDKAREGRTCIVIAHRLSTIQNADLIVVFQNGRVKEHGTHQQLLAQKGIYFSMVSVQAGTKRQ
MEKK2 WT-MEK5: raises or lowers MEK5 binding to wildtype human MEKK2 PB1 domain | bead flow cytometry, Alexa488-MEK5 binding to MEKK2 WT; actives lie on both sides | AID 1531 | actives 1.1% (n = 290,000) | binding response (% of control), % at 10 µM; in the data active = binding response below about 67% or above about 130%
Efflux pump mplx: inhibitors of Candida antifungal efflux pumps expressed in yeast; S. cerevisiae Candida pump triplex, Nile Red efflux; inhibition, % at 10 µM; actives 0.44% (n = 330,000); AID 485275;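 active = plate passing quality check with inhibition over a set limit, or well fluorescence over plate mean plus 4 SD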;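 also: Nile Red retained in pooled yeast measured as flow cytometry median fluorescence; 0% = buffer negative control and 100% = Enniatin B positive control; higher means more Nile Red kept so more efflux inhibition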
Cmpd fluor yeast: compound fluorescence in yeast efflux pump counter-screen; shares compounds with Efflux pump mplx; S. cerevisiae AD/pABC3, flow cytometry; fluorescence ratio to DMSO, % at 10 µM; actives 4% (n = 1,700); AID 588517;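 active = fluorescence ratio to DMSO above its plate's cutoff, the plate mean ratio plus 5 SD, cut at about 210% in these data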;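 also: unstained yeast with no Nile Red so the signal is compound autofluorescence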
CaMdr1 efflux inh: inhibitors of Candida albicans Mdr1 efflux pump; shares compounds with Efflux pump mplx; S. cerevisiae AD/CaMDR1, Nile Red efflux, flow cytometry; inhibition, % at 10 µM; actives 1% (n = 1,700); in the data active = inhibition above about 26%;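 also: 0% = DMSO vehicle and 100% = reference inhibitor; higher means more Nile Red retained so more efflux inhibition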
Cdr2 pump inh: Candida Cdr2 efflux pump inhibition. S. cerevisiae AD/CaCDR2, Nile Red retention, flow cytometry. shares compounds with Efflux pump mplx. Nile Red retention ratio vs DMSO, % at 10 µM. AID 588520. actives 4% (n = 1,700); in the data active = Nile Red retention ratio vs DMSO above about 190%;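 also: higher ratio means more blocking of Cdr2 efflux of the dye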
Cdr1 pump inh: Candida Cdr1 efflux pump inhibition; shares compounds with Efflux pump mplx; S. cerevisiae AD/CaCDR1, Nile Red efflux, flow cytometry; inhibition, % at 10 µM; actives 1% (n = 1,700);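 active = inhibition above the screen-wide mean plus twice its standard deviation, cut at about 32% in these data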
* marks the source's active call; other numbers are inactive results; . = no result shown; ! = not confirmed by another sample.

SMILES | MEKK3 PB1 HTS | ABCG2 block | MEKK2 mut-MEK5 | ABCB1 inh | MEKK2 WT-MEK5 | Efflux pump mplx | Cmpd fluor yeast | CaMdr1 efflux inh | Cdr2 pump inh | Cdr1 pump inh
CCN(CC)C(=O)CSc1nnc(-c2ccncc2)n1N | 104 | -1 | 2 | 0 | 104 | 5.9* | 109 | 0 | 98 | 1
Cc1cc2oc(=O)c(CC(=O)NCCCN(C)C)c(C)c2c2occ(C(C)(C)C)c12 | 98 | . | 1 | . | 118 | 0.9* | 108 | 0 | 89 | 0
COc1ccccc1[C@]1(C)ON(c2ccccc2C(F)(F)F)C1=O | . | . | . | . | . | 0 | . | . | . | .
O=C(N/C(=C\c1ccc(Br)cc1)C(=O)N1CCOCC1)c1ccc([N+](=O)[O-])cc1 | 100 | . | 1 | . | 97 | 0 | . | . | . | .
COc1ccc(-c2cc(C(F)(F)F)n3nc(C(=O)N(C)Cc4ccccc4)cc3n2)cc1OC | 93 | 30 | -10 | 10 | 81 | 1.4* | 96 | 0 | 97 | 0
CCn1ccnc1CN(C)Cc1c(C(=O)N2C[C@@H](C)O[C@@H](C)C2)nc2ccc(Cl)cn12 | 100 | . | 4 | . | 103 | 0 | . | . | . | .
CSc1ccccc1NC(=O)CN(C)C(=O)C1CCN(C(=O)Nc2ccccc2)CC1 | . | . | . | . | . | 0 | . | . | . | .
O=c1[nH]c(C2CCN(S(=O)(=O)c3ccc4c(c3)OCCO4)CC2)nc2c1nnn2Cc1ccccc1F | 97 | . | -3 | . | 94 | 1.0* | 110 | 0 | 121 | 0
Cc1ccc2nc(-c3ccccc3)cc(C(=O)N3CCN(S(=O)(=O)c4c(C)noc4C)CC3)c2c1 | . | . | . | . | . | 1.1* | 104 | 0 | 103 | 0
COc1ccc2sc(-c3ccccc3OC)c(-c3ccc(OCCN4CCOCC4)cc3)c2c1 | . | . | . | . | . | 128* | 106 | 89* | 94 | 100*
Cc1cc2ccccc2n2c(SCC(=O)Nc3ccc(S(=O)(=O)N4CCC(C)CC4)cc3)nnc12 | 104 | 2 | -1 | 3 | 99 | 6.8* | 96 | 0 | 114 | 0
Cn1c(-c2ccccc2O)cc2ccccc21 | 105 | 3 | 1 | 1 | 104 | 0.2* | 100 | 0 | 103 | 0
COc1c(C)cc(Br)cc1C(=O)Nc1ccccc1N1CCN(C(=O)c2ccccc2)CC1 | 101 | 24 | -4 | 14 | 93 | 1.0* | 106 | 0 | 94 | 0
O=C(Cn1cc[n+](CC(=O)c2ccccc2)c1)c1ccccc1 | 98 | -2 | 4 | -1 | 104 | 0 | . | . | . | .
O=[N+]([O-])c1ccc(-c2cn3c(n2)CCC3)cc1 | 98 | . | -2 | . | 98 | 0 | . | . | . | .
CCN1CCCC1CNS(=O)(=O)c1cc(Br)cc2c1N(C(=O)C1CC1)CC2 (centres undefined) | 105 | 0 | 5 | 0 | 110 | 20* | 103 | 0 | 97 | 0
O=C(O)C1CC(=O)N(c2ccc(OCc3ccc(Br)cc3)cc2)C1 (centres undefined) | 104 | . | 4 | . | 105 | 0 | . | . | . | .
COc1cc(NC(=O)c2ncn[nH]2)cc(OC)c1OC | 96 | 1 | 3 | 0 | 97 | . | . | . | . | .
O=C(c1ccc(Br)cc1)N1CCC(C(=O)N2CCN(Cc3ccccc3)CC2)CC1 | 103 | . | 2 | . | 105 | 0 | . | . | . | .
O=C(CN1CCCCC1)NC(=O)NC1CCCC1 | 117 | 0 | -1 | 0 | 104 | 0 | . | . | . | .
CCOC(=O)/C(=N/Nc1ccccc1)c1csc(Nc2ccccc2)n1 | 96 | 1 | 2 | 0 | 109 | 0 | . | . | . | .
Cc1cc(=O)[nH]c(SCC(=O)NCc2ccco2)n1 | 100 | 2 | 1 | 0 | 101 | 0 | . | . | . | .
CCOC(=O)c1nn(-c2ccccc2)c(=O)c(C#N)c1C | 98 | 9 | 1 | 1 | 93 | 1.0* | 101 | 0 | 116 | 0
Oc1ccc(C[C@H]2CNCCN2CCCCC2CCCCC2)cc1 | . | . | . | . | . | 0 | . | . | . | .
COc1ccc(CC(=O)O/N=C(\N)c2ccccc2)cc1OC | 99 | . | -4 | . | 100 | 0 | 108 | 0 | 97 | 0
SMILES | MEKK3 PB1 HTS | ABCG2 block | MEKK2 mut-MEK5 | ABCB1 inh | MEKK2 WT-MEK5 | Efflux pump mplx | Cmpd fluor yeast | CaMdr1 efflux inh | Cdr2 pump inh | Cdr1 pump inh
CN1CCCC(CC2Oc3ccccc3Sc3ccccc32)C1 (centres undefined) | 120 | 2 | 0 | 2 | 120 | 0 | . | . | . | .
O=C(Cc1cc(=O)[nH][nH]1)N/N=C/c1cccc(Cl)c1Cl | 100 | -2 | -8 | -1 | 89 | 19*! | 92 | 0 | 95 | 0
O=C1OCC/C1=C\c1ccccc1 | 87 | 0 | -3 | 0 | 89 | 6.8* | 101 | 0 | 85 | 0
Cc1cc(C)c2c(n1)sc1c(-c3ccccc3)c(C#N)c(N)nc12 | 108 | -3 | 3 | 0 | 103 | 18* | 107 | 0 | 103 | 0
CCCCCN(C(=O)NC(=O)Nc1ccc(C)cc1)S(=O)(=O)c1ccccc1 | 97 | 2 | 4 | 0 | 108 | 0 | . | . | . | .
COc1ccccc1C(=O)COC(=O)/C=C/c1ccccc1 | 101 | . | 4 | . | 99 | 6.2* | 111 | 0 | 100 | 0
N#CCCN1CCN(C(=S)c2ccc(-c3ccc(Cl)c(Cl)c3)o2)CC1 | 104 | 0 | 5 | 0 | 104 | 1.0* | 104 | 0 | 90 | 0
CCOc1cccc(-c2nc(C(N)=O)c3[nH]c(=O)n(-c4cccc(Cl)c4)c3n2)c1O | 105 | -5 | 4 | -3 | 106 | 0 | 105 | 0 | 123 | 0
Cc1cc(NC(=O)CCC(=O)N(c2cccnc2)C(C(=O)NC2CCCC2)c2ccccc2)no1 (centres undefined) | 109 | 3 | 20 | 1 | 113 | 0 | 223 | 3 | 109 | 0
CCOC(=O)C1=C(CS(=O)(=O)c2ccccc2)NC(=O)NC1c1ccccc1 (centres undefined) | 99 | 2 | 0 | 0 | 97 | 0.5* | 90 | 0 | 96 | 0
Clc1ccc(Cn2nc(-c3ccccc3)nc2-c2ccccc2)cc1 | 99 | 0 | 1 | 0 | 100 | 20* | 102 | 0 | 110 | 0
O=C(c1cn(-c2ccccc2)nc1-c1ccc(F)cc1)N1CCCCC1 | 98 | 15 | -1 | 1 | 99 | 11* | 110 | 0 | 119 | 0
